{"source": "ChEMBL document CHEMBL2010643", "about": "(Bioorg Med Chem Lett, 2012)", "key": {"[1]": {"target": "Ribosomal protein S6 kinase beta-1 (Homo sapiens) (UniProt P23443)", "sequence (P23443 whole entry, looked up)": "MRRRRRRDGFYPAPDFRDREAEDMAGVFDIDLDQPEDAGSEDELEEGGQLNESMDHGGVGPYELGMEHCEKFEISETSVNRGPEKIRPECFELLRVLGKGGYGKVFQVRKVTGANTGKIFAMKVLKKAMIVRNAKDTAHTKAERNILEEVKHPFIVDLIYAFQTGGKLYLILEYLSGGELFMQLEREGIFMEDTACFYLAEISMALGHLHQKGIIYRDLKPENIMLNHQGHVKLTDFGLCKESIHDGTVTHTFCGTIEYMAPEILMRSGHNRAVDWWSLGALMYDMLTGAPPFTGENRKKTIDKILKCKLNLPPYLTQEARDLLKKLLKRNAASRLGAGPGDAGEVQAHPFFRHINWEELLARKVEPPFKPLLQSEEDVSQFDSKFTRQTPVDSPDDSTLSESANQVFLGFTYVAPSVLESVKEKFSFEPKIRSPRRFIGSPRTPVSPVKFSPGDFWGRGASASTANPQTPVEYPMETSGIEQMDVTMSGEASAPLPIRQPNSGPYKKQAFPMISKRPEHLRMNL", "test": "Inhibition of S6K1 assessed as residual activity at 1 uM relative to control"}, "[2]": {"target": "Proto-oncogene tyrosine-protein kinase Src (Homo sapiens) (UniProt P12931)", "sequence (P12931 2-536 limits assumed)": "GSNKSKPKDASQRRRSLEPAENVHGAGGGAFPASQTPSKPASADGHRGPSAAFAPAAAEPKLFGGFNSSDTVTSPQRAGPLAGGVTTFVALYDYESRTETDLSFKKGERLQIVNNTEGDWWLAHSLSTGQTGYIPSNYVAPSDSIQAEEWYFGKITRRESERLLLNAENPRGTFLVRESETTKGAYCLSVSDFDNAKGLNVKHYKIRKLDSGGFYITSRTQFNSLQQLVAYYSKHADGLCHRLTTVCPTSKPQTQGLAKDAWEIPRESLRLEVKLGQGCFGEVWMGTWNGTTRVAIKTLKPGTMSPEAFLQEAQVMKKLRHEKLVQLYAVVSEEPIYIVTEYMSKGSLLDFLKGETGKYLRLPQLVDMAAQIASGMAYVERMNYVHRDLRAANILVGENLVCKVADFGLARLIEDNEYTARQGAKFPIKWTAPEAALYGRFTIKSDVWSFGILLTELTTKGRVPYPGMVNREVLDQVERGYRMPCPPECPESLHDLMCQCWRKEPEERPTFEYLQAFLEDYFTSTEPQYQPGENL", "test": "Inhibition of Src assessed as residual activity at 1 uM relative to control"}, "[3]": {"target": "Tau-tubulin kinase 1 (Homo sapiens) (UniProt Q5TCY1)", "test": "Inhibition of TTBK1 assessed as residual activity at 1 uM relative to control", "in_short": "(§1)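 Radioactivity-based enzymatic kinase assays run across a 124-kinase profiling panel (Dundee), reporting the remaining kinase activity relative to a control.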"}, "[4]": {"target": "Eukaryotic translation initiation factor 2-alpha kinase 3 (Homo sapiens) (UniProt Q9NZJ5)", "test": "Inhibition of EIF2AK3 assessed as residual activity at 10 uM relative to control"}, "[5]": {"target": "Glycogen synthase kinase-3 beta (Homo sapiens) (UniProt P49841)", "sequence (P49841 whole entry, looked up)": "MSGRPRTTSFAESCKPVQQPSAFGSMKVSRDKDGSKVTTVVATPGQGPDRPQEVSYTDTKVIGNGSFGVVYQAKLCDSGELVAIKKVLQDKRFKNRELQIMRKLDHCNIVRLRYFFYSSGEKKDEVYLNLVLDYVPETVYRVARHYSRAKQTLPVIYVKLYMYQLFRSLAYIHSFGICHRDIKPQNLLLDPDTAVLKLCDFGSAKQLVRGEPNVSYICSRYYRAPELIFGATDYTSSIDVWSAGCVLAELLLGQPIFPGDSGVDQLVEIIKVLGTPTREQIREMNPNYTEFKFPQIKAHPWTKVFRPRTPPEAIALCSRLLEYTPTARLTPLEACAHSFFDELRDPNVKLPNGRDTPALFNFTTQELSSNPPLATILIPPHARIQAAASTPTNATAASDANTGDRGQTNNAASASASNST", "test": "Inhibition of GSK3b assessed as residual activity at 10 uM relative to control"}, "[6]": {"target": "Dual specificity mitogen-activated protein kinase kinase 2 (Homo sapiens) (UniProt P36507)", "test": "Inhibition of MKK2 assessed as residual activity at 10 uM relative to control"}, "[7]": {"target": "MAP kinase-interacting serine/threonine-protein kinase 2 (Homo sapiens) (UniProt Q9HBH9)", "test": "Inhibition of MNK2 assessed as residual activity at 10 uM relative to control"}, "[8]": {"target": "Mitogen-activated protein kinase 13 (Homo sapiens) (UniProt O15264)", "sequence (O15264 whole entry)": "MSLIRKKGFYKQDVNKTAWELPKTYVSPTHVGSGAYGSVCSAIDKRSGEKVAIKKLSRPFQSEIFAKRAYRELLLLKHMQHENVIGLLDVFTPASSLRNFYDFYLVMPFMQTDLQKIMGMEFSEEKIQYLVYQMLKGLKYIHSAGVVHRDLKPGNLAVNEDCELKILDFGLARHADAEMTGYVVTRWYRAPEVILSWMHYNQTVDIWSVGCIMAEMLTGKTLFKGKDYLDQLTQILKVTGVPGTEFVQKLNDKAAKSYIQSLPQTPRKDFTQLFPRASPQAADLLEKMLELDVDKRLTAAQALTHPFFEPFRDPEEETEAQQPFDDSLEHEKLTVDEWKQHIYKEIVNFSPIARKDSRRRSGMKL", "test": "Inhibition of p38delta MAPK assessed as residual activity at 10 uM relative to control", "in_short": "as §1"}, "[9]": {"target": "Serine/threonine-protein kinase pim-1 (Homo sapiens) (UniProt P11309)", "test": "Inhibition of PIM1 assessed as residual activity at 10 uM relative to control"}, "Plasma": {"test_system": "Plasma", "test": "AUClast in Swiss albino mouse plasma at 1 mg/kg, iv", "format": "ADME, organism-based", "set-up": "time 0 - last, dose 1 mg/kg, route intravenous", "conditions": "in vivo", "in_short": "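Male Swiss Albino mice were given a single dose, either intravenous at 1 mg/kg or oral at 10 mg/kg. AUClast was measured in plasma and in brain. Half-life, plasma clearance, volume of distribution and oral bioavailability were derived from the plasma data.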"}, "[10]": {"target": "Receptor-interacting serine/threonine-protein kinase 2 (Homo sapiens) (UniProt O43353)", "test": "Inhibition of RIPK2 assessed as residual activity at 10 uM relative to control"}, "Mus musculus": {"test_system": "Mus musculus", "test": "Inhibition of LRRK2 phosphorylation at Ser935 in C57BL/6 mouse spleen at 50 mg/kg, po administered for 8 hrs followed by 2 hrs dosing", "format": "functional, organism-based", "set-up": "dose 50 mg/kg", "in_short": "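Mice were dosed by oral gavage at 10 or 50 mg/kg. Brain, spleen and kidney were collected. Endogenous LRRK2 was resolved by SDS–PAGE and blotted with phospho-specific antibodies to Ser910 and Ser935 and with an antibody to total LRRK2.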"}, "[11]": {"target": "Mitogen-activated protein kinase 15 (Homo sapiens) (UniProt Q8TD08)", "sequence (Q8TD08 whole entry)": "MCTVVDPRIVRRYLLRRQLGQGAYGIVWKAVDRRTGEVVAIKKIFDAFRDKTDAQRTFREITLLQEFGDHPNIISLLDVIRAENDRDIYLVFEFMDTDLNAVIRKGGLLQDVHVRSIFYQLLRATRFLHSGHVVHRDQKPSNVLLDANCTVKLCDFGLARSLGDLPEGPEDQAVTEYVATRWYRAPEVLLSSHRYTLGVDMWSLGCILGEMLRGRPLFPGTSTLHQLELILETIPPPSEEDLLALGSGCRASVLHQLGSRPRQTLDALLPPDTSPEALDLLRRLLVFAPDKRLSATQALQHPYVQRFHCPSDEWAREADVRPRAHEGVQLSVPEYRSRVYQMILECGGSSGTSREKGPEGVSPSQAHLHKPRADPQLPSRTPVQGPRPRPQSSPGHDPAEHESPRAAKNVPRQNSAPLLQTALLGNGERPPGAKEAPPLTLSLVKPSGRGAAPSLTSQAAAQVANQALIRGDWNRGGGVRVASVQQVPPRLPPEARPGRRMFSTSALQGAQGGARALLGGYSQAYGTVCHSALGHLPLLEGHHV", "test": "Inhibition of ERK8 assessed as residual activity at 1 uM relative to control", "in_short": "(§2)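 Standard radioactivity-based enzymatic assays were run across a 124-kinase panel (Dundee profiling), with compound at 1 µM. Kinase activity was expressed relative to control.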"}, "[12]": {"target": "Receptor tyrosine-protein kinase erbB-4 (Homo sapiens) (UniProt Q15303)", "sequence (Q15303 whole entry)": "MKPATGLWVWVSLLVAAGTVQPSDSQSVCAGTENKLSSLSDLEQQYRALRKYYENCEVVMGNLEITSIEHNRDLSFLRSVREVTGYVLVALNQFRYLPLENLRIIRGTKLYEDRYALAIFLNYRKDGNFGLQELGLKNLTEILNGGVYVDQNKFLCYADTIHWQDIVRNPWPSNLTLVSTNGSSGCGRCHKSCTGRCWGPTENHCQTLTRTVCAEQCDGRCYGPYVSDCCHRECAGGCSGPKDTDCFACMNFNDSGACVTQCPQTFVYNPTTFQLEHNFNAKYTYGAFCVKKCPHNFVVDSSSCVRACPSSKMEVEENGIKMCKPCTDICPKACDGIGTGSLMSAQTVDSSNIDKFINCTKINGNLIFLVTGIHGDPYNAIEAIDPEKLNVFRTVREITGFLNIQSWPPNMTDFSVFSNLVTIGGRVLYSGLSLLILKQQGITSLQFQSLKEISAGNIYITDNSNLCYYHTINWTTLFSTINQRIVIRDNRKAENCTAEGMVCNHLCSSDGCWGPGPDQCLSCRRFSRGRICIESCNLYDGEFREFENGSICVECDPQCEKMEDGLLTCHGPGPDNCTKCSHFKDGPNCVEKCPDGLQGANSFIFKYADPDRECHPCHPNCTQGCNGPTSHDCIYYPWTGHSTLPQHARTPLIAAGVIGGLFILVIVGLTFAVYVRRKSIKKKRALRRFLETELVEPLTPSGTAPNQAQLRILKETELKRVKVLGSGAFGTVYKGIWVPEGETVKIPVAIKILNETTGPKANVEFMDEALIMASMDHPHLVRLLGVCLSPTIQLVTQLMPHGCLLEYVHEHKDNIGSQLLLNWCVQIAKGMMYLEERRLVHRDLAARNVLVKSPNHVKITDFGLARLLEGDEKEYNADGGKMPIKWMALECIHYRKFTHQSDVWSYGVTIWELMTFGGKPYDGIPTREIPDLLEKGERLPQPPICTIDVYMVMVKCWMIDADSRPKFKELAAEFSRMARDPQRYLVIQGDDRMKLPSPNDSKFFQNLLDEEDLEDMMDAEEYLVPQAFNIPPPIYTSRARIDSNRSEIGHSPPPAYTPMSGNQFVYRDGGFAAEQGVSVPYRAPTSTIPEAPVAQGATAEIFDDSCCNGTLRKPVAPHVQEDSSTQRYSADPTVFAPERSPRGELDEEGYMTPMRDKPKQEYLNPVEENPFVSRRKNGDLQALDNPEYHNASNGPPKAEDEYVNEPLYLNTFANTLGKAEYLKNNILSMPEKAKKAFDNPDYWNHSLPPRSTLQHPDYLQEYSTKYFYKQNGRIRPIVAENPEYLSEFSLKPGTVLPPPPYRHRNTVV", "test": "Inhibition of HER4 assessed as residual activity at 1 uM relative to control", "in_short": "as §2"}, "[13]": {"target": "Mitogen-activated protein kinase 13 (Homo sapiens) (UniProt O15264)", "test": "Inhibition of p38delta MAPK assessed as residual activity at 1 uM relative to control", "in_short": "as §1"}, "[14]": {"target": "Serine/threonine-protein kinase pim-3 (Homo sapiens) (UniProt Q86V86)", "test": "Inhibition of PIM3 assessed as residual activity at 1 uM relative to control"}, "[15]": {"target": "Serine/threonine-protein kinase N2 (Homo sapiens) (UniProt Q16513)", "sequence (Q16513 whole entry, looked up)": "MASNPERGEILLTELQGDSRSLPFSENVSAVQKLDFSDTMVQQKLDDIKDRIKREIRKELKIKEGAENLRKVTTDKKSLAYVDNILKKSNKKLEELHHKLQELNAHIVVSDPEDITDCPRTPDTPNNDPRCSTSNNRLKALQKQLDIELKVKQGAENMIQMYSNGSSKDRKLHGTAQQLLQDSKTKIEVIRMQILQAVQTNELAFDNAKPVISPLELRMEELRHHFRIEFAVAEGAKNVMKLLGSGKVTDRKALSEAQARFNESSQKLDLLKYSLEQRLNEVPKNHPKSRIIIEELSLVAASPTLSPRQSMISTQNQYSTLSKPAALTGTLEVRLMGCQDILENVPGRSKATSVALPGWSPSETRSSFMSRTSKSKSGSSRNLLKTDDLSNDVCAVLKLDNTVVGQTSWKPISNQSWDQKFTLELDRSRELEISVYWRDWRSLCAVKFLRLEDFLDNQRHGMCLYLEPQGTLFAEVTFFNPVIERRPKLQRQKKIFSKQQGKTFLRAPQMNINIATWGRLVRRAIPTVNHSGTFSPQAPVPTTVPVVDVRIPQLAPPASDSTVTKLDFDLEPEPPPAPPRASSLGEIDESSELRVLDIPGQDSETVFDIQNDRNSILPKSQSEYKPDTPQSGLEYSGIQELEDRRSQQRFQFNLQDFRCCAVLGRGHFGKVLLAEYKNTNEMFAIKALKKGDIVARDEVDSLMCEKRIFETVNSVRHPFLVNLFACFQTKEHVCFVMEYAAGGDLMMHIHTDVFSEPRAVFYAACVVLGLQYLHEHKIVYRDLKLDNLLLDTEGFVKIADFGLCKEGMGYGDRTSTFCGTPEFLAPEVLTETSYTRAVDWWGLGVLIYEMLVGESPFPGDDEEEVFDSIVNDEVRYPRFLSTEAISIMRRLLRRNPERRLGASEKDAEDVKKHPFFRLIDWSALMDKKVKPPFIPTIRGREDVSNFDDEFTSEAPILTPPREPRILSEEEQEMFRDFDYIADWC", "test": "Inhibition of PRK2 assessed as residual activity at 1 uM relative to control"}}, "note": "Calls of active or inactive are those of the source. The rule behind the calls is not given here.", "data": [{"smiles": "COc1cc(N2CCC(N3CCN(C)CC3)CC2)ccc1Nc1ncc(Cl)c(Nc2ccccc2S(=O)(=O)C(C)C)n1", "note": "[TAE-684]", "values": [{"measurement": "Activity", "setting": "[1]", "result": 99, "unit": "%"}, {"measurement": "Activity", "setting": "[2]", "result": 44, "unit": "%"}, {"measurement": "Activity", "setting": "[3]", "result": 88, "unit": "%"}, {"measurement": "Activity", "setting": "[4]", "result": 95, "unit": "%"}, {"measurement": "Activity", "setting": "[5]", "result": 92, "unit": "%"}, {"measurement": "Activity", "setting": "[6]", "result": 30, "unit": "%"}, {"measurement": "Activity", "setting": "[7]", "result": 60, "unit": "%"}, {"measurement": "Activity", "setting": "[8]", "result": 87, "unit": "%"}, {"measurement": "Activity", "setting": "[9]", "result": 101, "unit": "%"}, {"measurement": "AUClast", "setting": "Plasma", "result": 772, "unit": "ng·h/mL"}, {"measurement": "Activity", "setting": "[10]", "result": 59, "unit": "%"}, {"measurement": "inhibition", "setting": "Mus musculus", "result": "Active"}, {"measurement": "Activity", "setting": "[11]", "result": 47, "unit": "%"}, {"measurement": "Activity", "setting": "[12]", "result": 36, "unit": "%"}, {"measurement": "Activity", "setting": "[13]", "result": 94, "unit": "%"}, {"measurement": "Activity", "setting": "[14]", "result": 106, "unit": "%"}, {"measurement": "Activity", "setting": "[15]", "result": 51, "unit": "%"}]}]}
